The pIC50 is the negative decadic logarithm of the IC50, by convention in mol/L. In general, MIC refers to the least concentration at which growth counts as inhibited. In general, inhibition in vivo refers to the drop in the measured response relative to a control, in per cent.

Each structure is given as a SMILES string. pIC50: −log10 of the molar value. ≈ marks a conversion by molar mass, not a printed value. Calls of active or inactive are those of the source.

Results on 6 molecules are retold here after ChEMBL document CHEMBL1152671, “Structure-activity relationship studies of manzamine A: amidation of positions 6 and 8 of the beta-carboline moiety” (Bioorg Med Chem, 2009).

The subject of data set [1] is Plasmodium falciparum. Description: Antimalarial activity against chloroquine-sensitive Plasmodium falciparum D6 infected in African green monkey (Cercopithecus aethiops) Vero cells assessed as parasite LDH activity after 72 hrs. It is filed as functional, organism-based.
Data set [2] relates to Plasmodium falciparum. Put plainly: Antimalarial activity against chloroquine-resistant Plasmodium falciparum W2 infected in African green monkey (Cercopithecus aethiops) (Cercopithecus aethiops) Vero cells assessed as parasite LDH activity after 72 hrs. It is filed as functional, organism-based.
Data set [3] is described as follows: Therapeutic index, ratio of TC50 for african green monkey (Cercopithecus aethiops) Vero cells to IC50 for chloroquine-sensitive Plasmodium falciparum D6 infected in african green monkey (Cercopithecus aethiops) Vero cells. The class given is cell-based. To be noted: read-out: TI.
Data set [4] is described as follows: Therapeutic index, ratio of TC50 for african green monkey (Cercopithecus aethiops) Vero cells to IC50 for chloroquine-resistant Plasmodium falciparum W2 infected in african green monkey (Cercopithecus aethiops) Vero cells. It is filed as cell-based. The conditions noted are these: read-out: TI.
The subject of data set [5] is Candida albicans. Put plainly: Antifungal activity against Candida albicans by modified NCCLS method. It is filed as functional, organism-based. The conditions noted are these: for pIC50: Candida albicans, read-out: IC50.
For data set [6], the system named is Cryptococcus neoformans. Description: Antifungal activity against Cryptococcus neoformans by modified NCCLS method. The conditions noted are these: for pIC50: Cryptococcus neoformans, read-out: IC50. The class given is functional, organism-based.
For data set [7], the system named is Candida albicans.
Data set [8] deals with Candida albicans. Put plainly: Antifungal activity against Candida albicans after 24 hrs by alamar blue assay. In general terms: Resazurin is reduced to fluorescent resorufin, in cell work by metabolically active cells.
For data set [9], the system named is Cryptococcus neoformans. Description: Antifungal activity against Cryptococcus neoformans after 24 hrs by alamar blue assay. The class given is functional.
Data set [10] has as its system Aspergillus fumigatus. Description: Antifungal activity against Aspergillus fumigatus by modified NCCLS method. The class given is functional, organism-based.
For data set [11], the system named is Aspergillus fumigatus. Put plainly: Antifungal activity against Aspergillus fumigatus after 24 hrs by alamar blue assay.
A further data set concerns Vero. Put plainly: Cytotoxicity against african green monkey Vero cells up to 470 nM by neutral red assay. To be noted: chlorocebus sabaeus. The class given is cell-based.
A further data set has as its system Plasmodium berghei. Description: Antimalarial activity against Plasmodium berghei NK65 infected in Swiss Webster mice (Mus musculus) assessed as inhibition of parasitaemia at 30 mg/kg, perorally daily for 3 consecutive days administered 2 hrs after infection measured on day 28 post infection. The conditions noted are these: route oral. The class given is functional. In a few lines:
(§1)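 Male Swiss Webster mice, 18–20 g, inoculated intraperitoneally with 2 × 10⁷ P. berghei NK-65 parasitized red blood cells taken from a donor mouse. Groups of 5 mice were dosed orally about 2 h post-infection, once daily on […], at 3.3, 10 or 30 mg/kg. Controls were vehicle and chloroquine 10 mg/kg. Mice were observed after each dose for toxicity signs. Parasitemia was read on Giemsa-stained tail-blood smears, with suppression on days 5 and 7 and cure defined as no parasitemia to day 28.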

In a further data set the test system is Mus musculus. Put plainly: Toxicity in Swiss Webster mice (Mus musculus) infected with Plasmodium berghei NK65 at 30 mg/kg, perorally QD for 3 consecutive days administered 2 hrs after infection. The class given is organism-based. More on the design: dose 30 mg/kg, route oral. The conditions noted are these: in vivo, po. The procedure, abridged: as §1
Data set [12] relates to Mycobacterium intracellulare. Put plainly: Antibacterial activity against Mycobacterium intracellular by alamar blue assay. The class given is functional, organism-based.
For data set [13], the system named is Mycobacterium intracellulare. Put plainly: Antibacterial activity against Mycobacterium intracellular after 24 hrs by alamar blue assay. It is filed as functional.
In the next data set the test system is Escherichia coli. Put plainly: Antibacterial activity against Escherichia coli by modified NCCLS method. The class given is functional, organism-based.
Another data set relates to Pseudomonas aeruginosa. Put plainly: Antibacterial activity against Pseudomonas aeruginosa by modified NCCLS method. It is filed as functional, organism-based.
For data set [14], the system named is Aspergillus fumigatus.

In the case of `O[C@]12C=C(c3nccc4c3[nH]c3ccccc34)[C@@H]3CCN(CCCC/C=C\CC1)C[C@@]31C[C@@H]3/C=C\CCCCN3[C@H]12` [MANZAMINE A], the pIC50 with Plasmodium falciparum [1] is 8.10; in the data set on Plasmodium falciparum [2], 7.96; in the data set with Candida albicans [5] it was 5.44; with Cryptococcus neoformans [6], 5.73. In addition, the selectivity ratio in data set [3] came to 44; in [4], 25. Further, the MIC result in the data set with Candida albicans [7] was “inactive”.

`C[C@@H]1[C@H](O)[C@@H](C)/C=C/C=C/C=C/C=C/C=C/C=C/C=C/[C@H](O[C@@H]2O[C@H](C)[C@@H](O)[C@H](N)[C@@H]2O)C[C@@H]2O[C@](O)(C[C@@H](O)C[C@@H](O)[C@H](O)CC[C@@H](O)C[C@@H](O)CC(=O)O[C@H]1C)C[C@H](O)[C@H]2C(=O)O` [AMPHOTERICIN B]: the negative-log IC50 (pIC50) in the data set with Candida albicans [5] is 6.31; in the data set on Cryptococcus neoformans [6] it was 6.04; in the data set on Aspergillus fumigatus [10] (Aspergillus fumigatus, read-out: IC50), 5.79. Also, the MIC came out at 1.35 µM (≈ 1.25 µg/mL) in the data set on Candida albicans [8], 2.71 µM (≈ 2.5 µg/mL) against Cryptococcus neoformans [9] and 2.7 µM (≈ 2.5 µg/mL) against Aspergillus fumigatus [11].

Take `CCCCCC(=O)Nc1cccc2c1[nH]c1c(C3=C[C@@]4(O)CC/C=C\CCCCN5CC[C@@H]3[C@]3(C[C@@H]6/C=C\CCCCN6[C@H]34)C5)nccc12` [8-N-HEXAMIDOMANZAMINE A]: the negative logarithm of the IC50 (pIC50) with Plasmodium falciparum [1] was 7.49; with Plasmodium falciparum [2], 7.19; with Cryptococcus neoformans [6] it was 5.42; in data set [12], 7.52. In addition, the Activity result in the data set on Vero and in the data set with Mus musculus was “Non-toxic” in each case. In the data set with Plasmodium berghei, the inhibition in vivo at 30 mg/kg was determined as 62%. Further, the IC50 result with Candida albicans [5] and in the data set with Aspergillus fumigatus [10] was “Not Active” each time. Besides, the MIC entry in the data set with Cryptococcus neoformans [9], with Candida albicans [7] and with Aspergillus fumigatus [14] was “inactive” in each case. The molecule also yielded an MIC in data set [13] of 0.468 µM (≈ 0.31 µg/mL). Also, the outcome in the data set on Escherichia coli and with Pseudomonas aeruginosa was inactive.

Take `CCC(=O)Nc1ccc2[nH]c3c(C4=C[C@@]5(O)CC/C=C\CCCCN6CC[C@@H]4[C@]4(C[C@@H]7/C=C\CCCCN7[C@H]45)C6)nccc3c2c1` [6-N-PROPAMIDOMANZAMINE A]: the values for the negative-log IC50 (pIC50) (with Plasmodium falciparum [1]; in the data set on Plasmodium falciparum [2]; in data set [12]) were 5.93, 5.71 and 5.25, respectively. In addition, the Activity entry in the data set with Vero is given as “Non-toxic”. Moreover, the IC50 result in the data set on Candida albicans [5], in the data set with Cryptococcus neoformans [6] and in the data set with Aspergillus fumigatus [10] was “Not Active” throughout. The MIC entry in the data set with Cryptococcus neoformans [9], in the data set on Candida albicans [7] and with Aspergillus fumigatus [14] was “inactive” each time. In data set [13], this molecule came in with an MIC of 8.07 µM (≈ 5 µg/mL). Further, the result in the data set with Escherichia coli and in the data set on Pseudomonas aeruginosa was inactive.

Turning to `O=C(Nc1ccc2[nH]c3c(C4=C[C@@]5(O)CC/C=C\CCCCN6CC[C@@H]4[C@]4(C[C@@H]7/C=C\CCCCN7[C@H]45)C6)nccc3c2c1)C1CCCCC1` [6-CYCLOHEXAMIDOMANZAMINE A], the negative-log IC50 (pIC50) was 7.47 with Plasmodium falciparum [1], 7.28 in the data set with Plasmodium falciparum [2], 4.65 in the data set on Cryptococcus neoformans [6] and 5.90 in [12]. Moreover, the Activity entry in the data set on Vero and in the data set on Mus musculus was “Non-toxic” throughout. For the same molecule, the inhibition in vivo at 30 mg/kg in the data set on Plasmodium berghei was 24%. Further, the IC50 entry in the data set with Candida albicans [5] and in the data set on Aspergillus fumigatus [10] was “Not Active” throughout. Also, the MIC entry in the data set on Cryptococcus neoformans [9], in the data set on Candida albicans [7] and in the data set on Aspergillus fumigatus [14] was “inactive” in each case. Further, the MIC in data set [13] was 1.86 µM (≈ 1.25 µg/mL). Besides, the result with Escherichia coli and with Pseudomonas aeruginosa was inactive.

Consider `CC(C)(C)CC(=O)Nc1cccc2c1[nH]c1c(C3=C[C@@]4(O)CC/C=C\CCCCN5CC[C@@H]3[C@]3(C[C@@H]6/C=C\CCCCN6[C@H]34)C5)nccc12`, for which the negative logarithm of the IC50 (pIC50) in the data set on Plasmodium falciparum [1] is 6.86; in the data set with Plasmodium falciparum [2], 6.90; in the data set with Cryptococcus neoformans [6] it was 4.84; in data set [12] it was 5.82. In addition, the Activity entry in the data set with Vero is recorded as “Non-toxic”. Moreover, the IC50 entry in the data set on Candida albicans [5] and with Aspergillus fumigatus [10] was “Not Active” each time. For the same molecule, the MIC result in the data set on Cryptococcus neoformans [9], in the data set with Candida albicans [7] and in the data set with Aspergillus fumigatus [14] was “inactive” each time. Moreover, the MIC in data set [13] amounted to 3.78 µM (≈ 2.5 µg/mL). The result with Escherichia coli and in the data set on Pseudomonas aeruginosa was inactive.
